18 compounds from ChEMBL document CHEMBL1152331, “seco-Abietane diterpenoids, a phenylethanoid derivative, and antitubercular constituents from Callicarpa pilosissima” (2009) can be followed below.

Converted amounts (≈) assume the structure as drawn.

This assay deals with Mycobacterium tuberculosis. Briefly: Antitubercular activity against Mycobacterium tuberculosis H37Rv after 2 weeks. Type of assay: functional. The settings on record: 336 h. An outline of the steps: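 Agar proportion method on Middlebrook 7H10 with OADC; compound mixed into agar at 50-56 °C by serial dilution, final 100 to 0.8 µg/mL, poured into quadrant plates. Inoculum in 7H9 broth adjusted to McFarland no. 1, then diluted 10-2; 33 µL per quadrant. Incubated 35 °C, 10% CO2, 2 weeks; MIC read. Ethambutol as positive control.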
The compound `COc1ccc(-c2oc3cc(OC)c(OC)c(O)c3c(=O)c2OC)cc1OC` [ARTEMETIN] registered an MIC of 186 µM (≈ 72.1 µg/mL).

The compound `C=C(C)[C@@H]1CCC2=C(CCC(C(C)C)=C2)[C@@]1(C)CCC(=O)OC` came in with an MIC of 38 µM (≈ 12 µg/mL).

`COc1ccc(-c2oc3cc(OC)c(OC)c(O)c3c(=O)c2OC)cc1O` [CASTICIN] returned an MIC of 214 µM (≈ 80.1 µg/mL).

For `CC(C)c1ccc2c(c1)CC[C@H]1C(C)(C)C(=O)CC[C@]21C`, it took 148 µM (≈ 42.1 µg/mL) to inhibit growth (MIC).

With `CC(C)c1ccc2c(c1)C(=O)C[C@H]1C(C)(C)CCC[C@]21C`, the MIC was above 300 µM.

Turning to `C=C(C)[C@@H]1CC=C2C=C(C(C)C)CC[C@]2(O)[C@@]1(C)CCC(=O)O` [9R-HYDROXYCALLICARPIC ACID A], the lowest concentration to inhibit growth (MIC) was 113 µM (≈ 36 µg/mL).

For the compound `COc1cc2oc(-c3ccc(O)cc3)c(OC)c(=O)c2c(O)c1OC` [PENDULETIN], 157 µM (≈ 54.1 µg/mL) was the least that counted as inhibitory (MIC).

For `C=C(C)[C@@H]1CCC2=C(C(=O)C=C(C(C)C)C2=O)[C@@]1(C)CCC(=O)O` [CALLICARPIC ACID B], inhibition of growth (MIC) required 63.6 µM (≈ 21 µg/mL).

As to `CC(C)=CCC/C(C)=C/CC/C(C)=C/CC/C=C(\C)CC/C=C(\C)CCC=C(C)C` [SQUALENE], the MIC was 122 µM (≈ 50.1 µg/mL).

With `CCCCCCCCCCCCCCCCCC(=O)O` [STEARIC ACID], the MIC was above 300 µM.

Compound `CC[C@@H](CO)NCCN[C@@H](CC)CO` [ETHAMBUTOL] yielded an MIC of 30.6 µM (≈ 6.25 µg/mL).

As to `COc1cc([C@H]2OC[C@@H]3C(=O)OC[C@@H]32)cc(OC)c1O`, the MIC turned out to be 257 µM (≈ 72.1 µg/mL).

`C=C(C)[C@@H]1CCc2cc(C(C)C)ccc2[C@@]1(C)CCC(=O)OC` had an MIC of 153 µM (≈ 48.1 µg/mL).

Consider `CCCCCCCCCCCCCC(=O)OCCc1ccc(O)cc1`, for which the MIC was above 300 µM.

In turn, `COc1ccc(-c2oc3cc(OC)c(OC)c(OC)c3c(=O)c2OC)cc1OC` [HEXAMETHOXYFLAVONE] had an MIC of 179 µM (≈ 72.1 µg/mL).

In the case of `CC[C@H](CC[C@@H](C)[C@H]1CC[C@H]2[C@@H]3CC=C4CC(=O)CC[C@]4(C)[C@H]3CC[C@]12C)C(C)C` [BETA-SITOSTENONE], the MIC is above 300 µM.

In turn, `COc1ccc(-c2cc(=O)c3c(O)cc(O)cc3o2)cc1` [ACACETIN] yielded an MIC of 282 µM (≈ 80.1 µg/mL).

In the case of `C=C(C)[C@@H]1CC=C2C=C(C(C)C)CC[C@@H]2[C@@]1(C)CCC(=O)O` [CALLICARPIC ACID A], the lowest concentration to inhibit growth (MIC) was 238 µM (≈ 72.1 µg/mL).

As usually defined, the MIC is the least concentration at which growth counts as inhibited. A lower MIC goes with a more susceptible organism.
